In PubChem BioAssay AID821 (SRMLSC, 2007):
Active and inactive are the calls of the source.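 Rule for the calls: active = compounds whose fitted half-maximal concentration for reducing fibroblast viability is 100 µM or lower; inactive = the rest.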

Experiment: LL 47 lung fibroblast growth inhibition, concentration-response, selectivity test for endothelial growth inhibitor program, cellular, luminescent ATP readout (AID 821);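 note: 100% = median of untreated cell-only wells and 0% = no luminescence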
Conditions: LL 47 lung fibroblast viability, ATP luminescence; at 20 µM (top of the series)
Outline: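 Assay system: LL 47 human lung fibroblast cells | Amount: 1,150 cells/well | Schedule: 72 h exposure, 37 °C | Measured by: CellTiter-Glo luminescence | Measure: Percent viability relative to untreated wells, EC50 via 4-parameter fit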

Structure (SMILES)	viability
Cn1c(=O)cc(SCC(=O)NCC2COc3ccccc3O2)c2ccccc21 (centres undefined)	104% (inactive)
Cc1nc2ccccc2n1CCc1nc2c3ccccc3nc(SCC(=O)NCc3ccco3)n2n1	101% (inactive)
CCOC(=O)N1CCN(c2ncnc3c2oc2nc(C(C)C)c4c(c23)CCC4)CC1	108% (inactive)
CCCCCCCCOC(=O)C1=C(C)Nc2nnnn2C1c1cccs1 (centres undefined)	117% (inactive)
CCOC(=O)c1ccc2c(c1)NC(=O)C(N1CCN(c3ccc(OC)cc3)CC1)S2 (centres undefined)	84.9% (inactive)
O=C(COc1nc2ccccc2nc1N1CCOCC1)N1CCc2ccccc21	95.5% (inactive)
O/N=C1\CC/C(=N\O)c2nn(-c3ccccc3Cl)nc21	87.3% (inactive)
COc1ccc(OC)c(-n2nnnc2SCC(=O)Nc2ccc3c(c2)OCCO3)c1	103% (inactive)
O=C(CCSc1ccc(Cl)cc1)N1CCN(c2ncccn2)CC1	96.4% (inactive)
O=C(COc1ccc(Cl)cc1)Nc1ccccc1C(=O)NCc1ccco1	82.7% (inactive)
Cn1c(=O)c2c(nc(Oc3ccc4c(c3)OCO4)n2Cc2ccc(Cl)cc2)n(C)c1=O	87.5% (inactive)
CCOC(=O)N1CCc2c(sc(NC(=O)c3ccc(S(=O)(=O)N4CCCC4)cc3)c2C#N)C1	81.6% (inactive)
CCCCC(=O)Nc1ccc(C(=O)Nc2ccc(S(=O)(=O)N3CCCC3)cc2)cc1	104% (inactive)
COc1cccc(-c2nnc(Nc3nc4c(F)cccc4s3)o2)c1	84.7% (inactive)
C/C(=N\O)c1ccc2c3ccccc3n(C)c2c1	111% (inactive)
Cc1cc(NC(=O)COC(=O)C(Nc2ccc(C(F)(F)F)cc2Cl)C(C)C)no1 (centres undefined)	90.8% (inactive)
Cc1cc2nc(C3CCN(CC4COc5ccccc5O4)CC3)[nH]c2cc1C (centres undefined)	88.5% (inactive)
CCOC(=O)c1ccc(NC(=O)c2c(C)[nH]c(C(=O)OCC)c2C)cc1	103% (inactive)
COC(=O)c1c(C)n(-c2ccc(OC)cc2)c2ccc(O)cc12	87.7% (inactive)
COC(=O)c1ccc2c(=O)n(Cc3ccco3)c(SCC(=O)Nc3ccccc3Cl)nc2c1	104% (inactive)
Cc1nn(-c2ccc(Cl)cc2)c2sc(C(=O)N3CCN(c4ccccn4)CC3)cc12	91.4% (inactive)
COc1ccc(CCn2c(=S)[nH]c3cc(C(=O)NCc4ccco4)ccc3c2=O)cc1OC	108% (inactive)
COC(=O)c1ccccc1NC(=O)c1cc(-c2cccs2)on1	90.8% (inactive)
O=c1oc(-c2ccccc2F)nc2c1cnn2-c1ccccc1	105% (inactive)

Structure (SMILES)	viability
Cc1ccc(C(=O)Nc2ncc(Cc3ccc(F)cc3)s2)o1	117% (inactive)
Cc1ccc2nc(NC(=O)CSc3ncnc4c3oc3ccccc34)sc2c1	113% (inactive)
COc1cccc(C(=O)CSc2nnc(-c3cc(OC)cc(OC)c3)o2)c1	91.3% (inactive)
Cc1ccc(C(C)C)c(OCC(=O)Nc2ccc3c(c2)nc(CN2CCCC2)n3C)c1	91.9% (inactive)
Nc1c(C(=O)NCc2ccc(F)cc2)c2nc3ccccc3nc2n1CCCN1CCOCC1	85.7% (inactive)
CCOC(=O)c1c(CN2CCN(c3ccccc3)CC2)oc2ccc(O)cc12	83.2% (inactive)
COc1cc(OC)cc(C(=O)Nc2ccc(-c3nc4ccccc4o3)cc2)c1	107% (inactive)
Cc1ccc2[nH]c3c(c2c1)CCC3=O	110% (inactive)
Cc1ccc2[nH]c3c(N4CCN(Cc5ccc6c(c5)OCO6)CC4)ncnc3c2c1	88.1% (inactive)
N#Cc1nc(COc2ccc(-c3ccccc3)cc2)oc1NCCCN1CCOCC1	91.9% (inactive)
O=C(Nc1nnc(-c2ccc3c(c2)CCCC3)o1)c1ccc(Cl)cc1Cl	95.8% (inactive)
O=C1CSC(c2ccccn2)N1Cc1cn2ccccc2n1 (centres undefined)	99.9% (inactive)
Cn1c(NC(=O)c2cccc(Cn3cc(Cl)cn3)c2)nc2ccccc21	103% (inactive)
CCCCC(=O)O[C@H]1CC[C@H]2[C@@H]3CCc4cc(O)ccc4[C@H]3CC[C@]12C	84% (inactive)
OC(C#Cc1ccccn1)c1cccs1 (centres undefined)	98.2% (inactive)
CCOc1ccc(NS(=O)(=O)c2ccc(OCC(=O)NCCCOC)cc2)cc1	93.1% (inactive)
CCCCCCn1c(C)nc2c(c1=O)c1nc3ccccc3nc1n2/N=C/c1ccco1	111% (inactive)
COc1ccc2[nH]cc(C(=O)CN3CCN(C(=O)c4ccco4)CC3)c2c1	108% (inactive)
CCC(C)NC(=O)c1c(N)n(/N=C/c2cccnc2)c2nc3ccccc3nc12 (centres undefined)	104% (inactive)
COC(=O)c1sccc1NC(=O)c1ccc2c(c1)OCO2	103% (inactive)
CCCC(=O)Nc1cccc(-c2nc3cc(C)c(C)cc3o2)c1	104% (inactive)
CCCN(CCO)Cc1cccc(Br)c1	97.9% (inactive)
c1cc2c3c(cccc3c1)NC1(CCCCCC1)N2	86.2% (inactive)
Cc1cc(=O)[nH]c2ccc(Cl)cc12	102% (inactive)

Structure (SMILES)	viability
CCCCCn1c(CN2CCN(c3cc(Cl)ccc3C)CC2)nc2c1c(=O)[nH]c(=O)n2C	81.2% (inactive)
COc1ccc(NC(=O)CSc2nnc(CNC(=O)COc3ccc(Cl)cc3)o2)c(OC)c1	97% (inactive)
COc1ccc(CCC(=O)N2CCN(C3CCCCC3)CC2)cc1	95.1% (inactive)
CC1(C)Cc2c(C#N)c(SCC(=O)c3ccccc3)nc(N3CCOCC3)c2CO1	90.1% (inactive)
N/C(Cc1ccc(Cl)cc1)=N\OC(=O)c1ccc2ccccc2c1	91.6% (inactive)
CC1=C(C(=O)OC2CCCCCCC2)C(c2cc3c(cc2Br)OCO3)CC(=O)N1 (centres undefined)	82.2% (inactive)
Cc1ccc(S(=O)(=O)c2c(C)nn(C(C)(C)C)c2OC(=O)c2ccco2)cc1	108% (inactive)
CCOC(=O)N1CCN(C(=O)c2nn(-c3ccc(C)cc3)c(=O)c3c2c2ccccc2n3C)CC1	100% (inactive)
Cc1ccc(-n2nnnc2SCC(=O)Nc2ccc3c(c2)COC3=O)cc1C	94.5% (inactive)
Cc1cc(N2CCCCC2)nc2ccc(NC(=O)c3ccc(Br)o3)cc12	94.4% (inactive)
CC(C)COc1ccc2[nH]c3c(c2c1)CCCC3=O	101% (inactive)
CN1CCN(C(=O)c2ccc(COc3ccc(Cl)cc3Cl)cc2)CC1	103% (inactive)
O=C(CCN1CCN(Cc2ccccc2)CC1)Nc1ccc(OCc2ccccc2)cc1	97.3% (inactive)
COc1ccc(-c2noc(-c3ccc(Br)o3)n2)cc1OC	116% (inactive)
CC1(C)CSC(=S)N1S(=O)(=O)c1ccccc1	115% (inactive)
COc1ccccc1OCC(=O)Nc1cccc(-c2nc3ccccc3o2)c1	99% (inactive)
O=C(/C=C/NNC(=O)c1ccccc1)c1ccccc1	93.2% (inactive)
CCCCCCn1c(N2CCN(c3ccccc3)CC2)nc2c1c(=O)n(C)c(=O)n2C	101% (inactive)
COc1ccc(CCNC(=O)c2ccc3c(=O)n(Cc4ccco4)c(=S)[nH]c3c2)cc1OC	112% (inactive)
COc1ccc2[nH]cc(C(=O)CN3CCN(C4CCCCC4)CC3)c2c1	103% (inactive)
Cc1sc2nc(SCC(=O)NCc3ccco3)n(CCc3ccccc3)c(=O)c2c1C	121% (inactive)
N#Cc1nc(-c2ccc(OCc3ccccc3)cc2)oc1NCCCn1ccnc1	92.9% (inactive)
Cc1ccc(C)c(C(C)NC(=O)C2C3CCC(O3)C2C(=O)O)c1 (centres undefined)	94.5% (inactive)
Cc1c(Cl)cccc1-c1ccc(/C=N/n2cnnc2)o1	98.9% (inactive)

Structure (SMILES)	viability
Brc1ccc(-c2csc(NNC3=NCCCCC3)n2)cc1	90.2% (inactive)
CC(C)c1ccc(C2C3CSCC=C3C(C#N)=C(N)C2(C#N)C#N)cc1 (centres undefined)	88.4% (inactive)
CCOC(=O)c1cc2c(N)c(C(=O)c3cc(C#N)c(SC)nc3C)sc2nc1C	101% (inactive)
Cc1cc(C(=O)OC(C)C(=O)Nc2cccc(S(=O)(=O)N3CCOCC3)c2)c(C)o1 (centres undefined)	105% (inactive)
Cn1cc(SCC(=O)Nc2nc3ccccc3s2)c2ccccc21	82.4% (inactive)
Cc1cc(/C=N/n2cnnc2)c(C)n1-c1ccc(OCc2ccc(Cl)cc2Cl)cc1	86.5% (inactive)
Nc1c(S(=O)(=O)c2ccccc2)c2nc3ccccc3nc2n1/N=C/c1cccc(O)c1	94.2% (inactive)
O=C1C2C3C=CC(CO)(O3)C2C(=O)N1c1ccccc1-c1ccccc1 (centres undefined)	91.7% (inactive)
Cc1c(CN(C)C(=O)c2sc3cc(Cl)ccc3c2Cl)cnn1C	94.6% (inactive)
COc1cc2cc(C(c3nnnn3C3CCCC3)N3CCc4ccccc43)c(=O)[nH]c2cc1OC (centres undefined)	92.9% (inactive)
O=C(CCC1CCCC1)c1c(O)c2ccccc2oc1=O	93.9% (inactive)
CC(=O)Nc1ccc(S(=O)(=O)NC2=C(N3CCN(Cc4ccccc4)CC3)C(=O)c3ccccc3C2=O)cc1	89.8% (inactive)
O=C1C2=C(NC(=S)NC2c2ccc(Cl)cc2)NC(c2ccc(Cl)cc2)N1c1ccc(Cl)cc1 (centres undefined)	99.2% (inactive)
Oc1ccc2oc3c(c2c1/C=N/n1cnnc1)CCCC3	99.5% (inactive)
CC1=C(SCCC#N)S/C(=C2\SC(C)=C(SCCC#N)S2)S1	112% (inactive)
Cn1nc(C(C)(C)C)cc1C(=O)NCc1ccc(N2CCCC2=O)cc1	107% (inactive)
COCCCNC(=O)c1ccc2c(=O)n(Cc3ccc4c(c3)OCO4)c(=S)[nH]c2c1	106% (inactive)
N#C/C(=C/c1ccc(N2CCCCCC2)o1)c1ccc(Cl)cc1	100% (inactive)
Cc1sc2nc(SCC(=O)c3cccs3)n(Cc3ccco3)c(=O)c2c1C	87% (inactive)
CCCOc1ccc(-c2nc(C#N)c(NCCCn3ccnc3)o2)cc1	90.9% (inactive)
CCn1c(SCC(=O)Nc2ccc3c(c2)oc2ccccc23)nnc1-c1ccc(N)cc1	97.6% (inactive)
Cc1ccc(NC(=O)C(C)N2C(=O)c3ccccc3C2=O)cc1 (centres undefined)	107% (inactive)
